Measurements from PMC7395825 (OncoTargets and therapy, 2020).
Values joined by “and” are separate entries in the source; they are usually repeats but may differ in a detail not shown here. Equal values may be shown once. Read-outs that look alike come from different tables or passages of the source.

Experiments:
DLD-1 cancer cells [1] = test: Flow cytometric analysis of apoptosis; assay type: cell-based, human; details: DLD-1, at IC50 concentration (KA39 9 μM, etoposide 27 μM)
topoisomerase II = topoisomerase II (Homo sapiens, UniProt P11388); test: DNA topoisomerase II assay; assay type: biochemical
Chain of topoisomerase II (P11388 whole entry): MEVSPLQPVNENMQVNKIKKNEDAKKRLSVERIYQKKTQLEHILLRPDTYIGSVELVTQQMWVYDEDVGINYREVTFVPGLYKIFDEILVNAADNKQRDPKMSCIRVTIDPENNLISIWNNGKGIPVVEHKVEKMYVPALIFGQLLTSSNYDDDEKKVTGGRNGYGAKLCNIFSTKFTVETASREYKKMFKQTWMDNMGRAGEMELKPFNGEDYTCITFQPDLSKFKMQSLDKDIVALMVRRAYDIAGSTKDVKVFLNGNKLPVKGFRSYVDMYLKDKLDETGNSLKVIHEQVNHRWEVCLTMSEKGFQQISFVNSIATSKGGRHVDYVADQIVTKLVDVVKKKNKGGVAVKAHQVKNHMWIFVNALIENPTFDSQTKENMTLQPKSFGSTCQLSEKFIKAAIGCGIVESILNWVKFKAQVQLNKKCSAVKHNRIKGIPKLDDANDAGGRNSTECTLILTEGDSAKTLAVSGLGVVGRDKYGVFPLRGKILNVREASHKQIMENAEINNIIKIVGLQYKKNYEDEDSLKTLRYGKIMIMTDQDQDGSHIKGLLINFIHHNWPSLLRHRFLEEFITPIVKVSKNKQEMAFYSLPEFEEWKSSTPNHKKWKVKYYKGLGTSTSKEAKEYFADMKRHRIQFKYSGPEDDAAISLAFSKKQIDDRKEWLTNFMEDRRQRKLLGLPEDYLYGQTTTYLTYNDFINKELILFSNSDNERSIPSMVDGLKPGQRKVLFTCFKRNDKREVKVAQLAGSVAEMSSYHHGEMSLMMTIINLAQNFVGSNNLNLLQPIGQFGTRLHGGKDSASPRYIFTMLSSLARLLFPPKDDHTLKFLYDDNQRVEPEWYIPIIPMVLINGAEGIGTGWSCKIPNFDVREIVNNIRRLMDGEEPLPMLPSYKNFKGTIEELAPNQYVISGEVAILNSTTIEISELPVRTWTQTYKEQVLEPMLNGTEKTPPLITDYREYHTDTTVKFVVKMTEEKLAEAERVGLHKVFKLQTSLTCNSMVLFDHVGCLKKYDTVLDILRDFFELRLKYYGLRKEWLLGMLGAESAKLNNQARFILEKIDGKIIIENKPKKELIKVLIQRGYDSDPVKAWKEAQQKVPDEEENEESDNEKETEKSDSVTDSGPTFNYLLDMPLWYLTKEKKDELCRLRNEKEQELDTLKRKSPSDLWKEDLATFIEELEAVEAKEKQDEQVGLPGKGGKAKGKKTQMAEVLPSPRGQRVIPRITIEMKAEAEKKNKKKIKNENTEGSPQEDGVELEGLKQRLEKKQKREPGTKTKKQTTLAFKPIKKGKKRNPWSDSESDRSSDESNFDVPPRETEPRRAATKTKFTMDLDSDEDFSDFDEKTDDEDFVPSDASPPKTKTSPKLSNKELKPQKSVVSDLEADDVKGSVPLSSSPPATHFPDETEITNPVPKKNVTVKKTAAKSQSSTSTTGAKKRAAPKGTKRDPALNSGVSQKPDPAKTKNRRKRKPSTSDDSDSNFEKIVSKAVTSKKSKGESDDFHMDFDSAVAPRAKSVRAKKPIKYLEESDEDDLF

DLD-1 cancer cells [2] = test: MTT assay, in vitro antiproliferative activity, DLD-1; assay type: cell-based, human; details: for TGI (total 100% growth inhibition): DLD-1, MTT, 48 hours of drug exposure; for GI50 / IC50: Homo sapiens, DLD-1, 48 h; for GI50: read-out: GI50 (50% growth inhibition); for IC50: read-out: IC50 (half maximal cytotoxic concentration)
How it was run: (§1)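 Cells kept in ATCC-recommended medium with 10% FBS and 1% penicillin/streptomycin at 37°C, 5% CO2, seeded at 8×10^3 cells/well. After 24 h, exposed 48 h to test compound (DMSO stock 15 mM) at seven concentrations across 1–100 μM. Medium renewed, MTT added for 3 h, formazan dissolved in DMSO, absorbance read at 540 nm. […] Triplicate.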

[3] = MTT assay, normal lung cells; assay type: cell-based, human; details: human, MRC5 normal lung cells
How it was run: as §1

[4] = system: healthy lung (MRC5) cells; test: MTT assay, normal lung cells; assay type: cell-based, human; details: for GI50: Homo sapiens, MRC5, 48 h, read-out: GI50 (50% growth inhibition); for Selectivity: GI50, TGI and IC50 values, MRC5 cells versus cancer cell lines: MRC5 versus DLD-1, HT-29, LoVo
How it was run: as §1

LoVo cancer cells = test: MTT assay, in vitro antiproliferative activity, LoVo; assay type: cell-based; details: Homo sapiens, 48 h; for GI50: read-out: GI50 (50% growth inhibition); for IC50: read-out: IC50 (half maximal cytotoxic concentration)
How it was run: as §1

HT-29 cancer cells [5] = test: MTT assay, in vitro antiproliferative activity, HT-29; assay type: cell-based, human; details: for TGI (total 100% growth inhibition): HT-29, MTT, 48 hours of drug exposure, unit given; for GI50 / IC50: Homo sapiens, HT-29, 48 h; for GI50: read-out: GI50 (50% growth inhibition); for IC50: read-out: IC50 (half maximal cytotoxic concentration)
How it was run: as §1

HT-29 cancer cells [6] = test: Flow cytometric analysis of cell cycle growth arrest; assay type: cell-based, human
How it was run: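 HT-29 cells seeded in 6-well plates and grown 24 h at 37°C, 5% CO2. Medium renewed, then cells exposed to test compound for 24 h or 48 h at the stated levels, with untreated and etoposide-treated parallels. Cells trypsinised, washed and lysed in nuclei extraction buffer for 15 min in the dark. DNA stained with PI/RNase solution for 30–60 min in the dark. Flow cytometry, 1×10^4 events per sample, triplicate.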

[7] = system: topIIα phosphorylation (Ser1106); test: TopIIα phosphorylation cell-based ELISA, LoVo; parameters: species or system human; details: for maximum inhibitory effect on topIIα phosphorylation: LoVo cells, at either TGI or IC50 concentrations over 6 or 24 hour treatment; for effect on topIIα phosphorylation: LoVo, 6 hours, KA39 TGI and IC50, KA25 TGI 13.8 μΜ, KA26 TGI 100 μΜ
[8] = system: topIIα phosphorylation (Ser1106); test: TopIIα phosphorylation cell-based ELISA, HT-29; parameters: species or system human; details: HT-29 cells, at either TGI or IC50 concentrations over 6 or 24 hour treatment
[9] = HT-29, IC50 concentration (KA39 19.5 μM), 24 hours
[10] = HT-29, TGI concentration (KA39 15.9 μM, etoposide 69 μM), 48 hours

SMILES | early apoptosis (Q4) (DLD-1 cancer cells [1]; 48 hours) [%] | late apoptosis (Q2) (DLD-1 cancer cells [1]; 48 hours) [%] | early apoptosis (Q4) (DLD-1 cancer cells [1]; 72 hours) [%] | late apoptosis (Q2) (DLD-1 cancer cells [1]; 72 hours) [%] | TGI (total 100% growth inhibition) (DLD-1 cancer cells [2]) [µM] | GI50 (DLD-1 cancer cells [2]) [µM] | IC50 (DLD-1 cancer cells [2]) [µM] | IC50 at 48 h [3] [µM] | GI50 [4] [µM] | GI50 (LoVo cancer cells) [µM] | IC50 (LoVo cancer cells) [µM] | TGI (total 100% growth inhibition) (HT-29 cancer cells [5]) | GI50 (HT-29 cancer cells [5]) [µM] | IC50 (HT-29 cancer cells [5]) [µM] | % of cells in G1 phase (HT-29 cancer cells [6]; [9]) [%] | % of cells in G2/M phase (HT-29 cancer cells [6]; [9]) [%] | maximum inhibitory effect on topIIα phosphorylation [7] [%] | effect on topIIα phosphorylation [7] | maximum inhibitory effect on topIIα phosphorylation [8] [%] | Selectivity: GI50, TGI and IC50 values, MRC5 cells versus cancer cell lines [4] | other results
COc1cc([C@@H]2c3cc4c(cc3[C@@H](O[C@@H]3O[C@@H]5CO[C@@H](C)O[C@H]5[C@H](O)[C@H]3O)[C@H]3COC(=O)[C@H]23)OCO4)cc(OC)c1O [Etoposide, reference compound] | 51.12 | 18.84 | 42.01 | 30.48 | 8 ± 0.5 | 1.8 ± 0.39 | 27 ± 0.28 | > 100 | 25 ± 0.3 | 14 ± 0.5 | > 100 | 69 ± 0.9 µM | 9.5 ± 0.5 | > 100 | 57.28 | 5.99 |  |  |  |  | topoisomerase II reaction product on agarose gel (topoisomerase II): linear DNA; % of cells in S phase (HT-29 cancer cells [6]; [9]): 16.50%; % of cells in SG (SubG1) phase (HT-29 cancer cells [6]; [9]): 20.23%; % of cells in G1 phase (HT-29 cancer cells [6]; [10]): 26.06%; % of cells in G2/M phase (HT-29 cancer cells [6]; [10]): 4.37%; % of cells in S phase (HT-29 cancer cells [6]; [10]): 13.10%; % of cells in SG (SubG1) phase (HT-29 cancer cells [6]; [10]): 55.80%
COc1cc(Cc2nnc3sc(/C=C/c4ccc(F)cc4)nn23)c(S(=O)(=O)N(C)C)cc1OC [KA25, (E)-2-((6-(4-Fluorostyryl)-[1,2,4]Triazolo[3,4-b][1,3,4]Thiadiazol-3-Yl)Methyl)-4,5-Dimethoxy-N,N-Dimethylbenzenesulfonamide] |  |  |  |  | 65 ± 0.5 | 11.4 ± 0.5 | > 100 | > 100 | 15 ± 0.9 | 8 ± 0.76 | > 100 | >100 µM | 1 ± 0.3 | > 100 |  |  | 47 | less significant inhibition of topIIα phosphorylation | 33 | 3–5 times | 
COc1cc(Cc2nnc3sc(/C=C/c4ccc(Cl)cc4)nn23)c(S(=O)(=O)N(C)C)cc1OC [KA26, (E)-2-((6-(4-Chlorostyryl)-[1,2,4]Triazolo[3,4-b][1,3,4]Thiadiazol-3-Yl)Methyl)-4,5-Dimethoxy-N,N-Dimethylbenzenesulfonamide] |  |  |  |  | >100 | 1.2 ± 0.81 | > 100 | > 100 | 30 ± 0.9 | 15 ± 0.8 | > 100 | >100 µM | 2 ± 0.76 | > 100 |  |  | 18 | did not affect the phosphorylation status of topIIα | 50 | 3–5 times | 
COc1cc(Cc2nnc3sc(-c4cc([N+](=O)[O-])ccc4[N+](=O)[O-])nn23)c(S(=O)(=O)N(C)C)cc1OC [KA39, 2-((6-(2,5-Dinitrophenyl)-[1,2,4]Triazolo[3,4-b][1,3,4]Thiadiazol-3-Yl)Methyl)-4,5-Dimethoxy-N,N-Dimethylbenzenesulfonamide] | 17.35 | 13.12 | 20.68 | 20.96 | 5 ± 0.76 | 3 ± 0.52 | 9 ± 0.76 | 40.5 ± 0.76 | 15 ± 0.36 | 2.2 ± 0.2 | 10.5 ± 0.15 | 15.9 µM and 15.9 ± 0.55 µM | 11.5 ± 0.8 | 19.5 ± 0.9 | 46.64 | 3.74 | 60 | enhanced the phosphorylation status of topIIα | 76 | 3–5 times | topoisomerase II reaction product on agarose gel (topoisomerase II; pHOT1 supercoiled DNA, KA39 0.1, 1.0, 7.5 and 20 μΜ, non-EB gel): induced the formation of supercoiled DNA in all concentrations used; % of cells in S phase (HT-29 cancer cells [6]; [9]): 21.52%; % of cells in SG (SubG1) phase (HT-29 cancer cells [6]; [9]): 27.06%; % of cells in G1 phase (HT-29 cancer cells [6]; [10]): 40.95%; % of cells in G2/M phase (HT-29 cancer cells [6]; [10]): 9.48%; % of cells in S phase (HT-29 cancer cells [6]; [10]): 14.66%; % of cells in SG (SubG1) phase (HT-29 cancer cells [6]; [10]): 33.51%
